Results pooled from the literature.
Target: Tyrosine-protein kinase ZAP-70 (ZAP70, Homo sapiens, UniProt P43403)
One construct used (P43403 1-619): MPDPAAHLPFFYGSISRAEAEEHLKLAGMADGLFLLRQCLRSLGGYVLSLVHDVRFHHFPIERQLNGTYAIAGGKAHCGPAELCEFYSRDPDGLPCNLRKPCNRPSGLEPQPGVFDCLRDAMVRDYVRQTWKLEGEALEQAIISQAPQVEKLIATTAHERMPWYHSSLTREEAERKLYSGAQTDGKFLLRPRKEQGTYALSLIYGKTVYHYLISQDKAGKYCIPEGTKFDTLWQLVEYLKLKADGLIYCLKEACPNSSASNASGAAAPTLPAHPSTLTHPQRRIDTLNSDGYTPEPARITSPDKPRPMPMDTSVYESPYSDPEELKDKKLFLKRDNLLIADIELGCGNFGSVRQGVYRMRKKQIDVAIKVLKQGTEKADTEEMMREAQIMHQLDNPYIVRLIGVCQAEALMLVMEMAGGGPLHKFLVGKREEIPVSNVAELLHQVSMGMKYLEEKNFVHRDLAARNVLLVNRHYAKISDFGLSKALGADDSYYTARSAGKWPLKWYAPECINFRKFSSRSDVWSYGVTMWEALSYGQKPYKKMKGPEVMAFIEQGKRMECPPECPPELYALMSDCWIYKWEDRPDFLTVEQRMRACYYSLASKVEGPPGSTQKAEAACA

Cc1cc(C)c(-n2ccn3nc(-c4cccnc4)cc23)cc1NC(=O)c1cc(C#N)cc(S(F)(F)(F)(F)F)c1
remaining binding (cell-free assay; competition with immobilised ligand; 0.1 µM): 79.9%

CCOc1cc(-c2nncn2C)ccc1Nc1ncc2cc(C)nc(NCC(C)(C)C)c2n1
inhibition (enzyme activity; inhibitor; FRET; 1 µM): < 15%

FC(F)(F)Oc1cccc(-c2cnc3ccc(-c4ccncc4)nn23)c1
activity vs control (enzyme activity; inhibitor; radiometric; 1 µM): 116%

O=C1NC(=O)c2cc(Nc3ccc(F)cc3)c(Nc3ccc(F)cc3)cc21
remaining signal (cell-free assay; 0.5 µM): 78.8%

CS(=O)(=O)Nc1cccc(-c2csc(NC(=O)CSc3nc4nccnc4c(=O)n3CCc3ccccc3)n2)c1
inhibition (enzyme activity; inhibitor; 10 µM): 9%

COc1cc2ncnc(Nc3ccc(Oc4ccccc4)cc3C)c2cc1OC
inhibition (enzyme activity; inhibitor; 1 µM): 0%

Cc1c(NC(=O)c2cc(C(N)=O)nc3cc(F)ccc23)c(C(F)(F)F)nn1Cc1ccc(C(C)(C)C)cc1
remaining binding (cell-free assay; competition with immobilised ligand; 1 µM): 100%

Cc1cnc(NC2CCOCC2)nc1-n1cnc(C(=O)NC(CN)c2cc(F)cc(Cl)c2)c1 (stereo not drawn)
remaining activity (enzyme activity; inhibitor; radiometric; 1 µM): 115%

Cc1ccc(C(=O)NCc2ccsc2)cc1C#Cc1cn(C(C)C)c2ncnc(N)c12
activity vs control (enzyme activity; inhibitor; 1 µM): 89%

CCN(CC)CCNC(=O)c1c(C)[nH]c(/C=C2\C(=O)Nc3ccc(F)cc32)c1C
remaining activity (enzyme activity; inhibitor; 1 µM): 110%

Cc1ccc(Nc2nccc(N(C)c3ccc4c(C)n(C)nc4c3)n2)cc1S(N)(=O)=O
remaining activity (enzyme activity; inhibitor; 0.5 µM): 92.6%

C[C@@H]1CN(c2cc(-c3n[nH]c4ccc(OC5(C)CC5)cc34)ncn2)C[C@H](C)O1
remaining binding (cell-free assay; competition with immobilised ligand; 0.1 µM): 83%

COc1cc(/C=C/C(=O)CC(=O)/C=C/c2ccc(O)c(OC)c2)ccc1O
activity vs control (enzyme activity; inhibitor; 1 µM): 108%

CNCc1ccc(-c2cc(-c3nc(-c4ccc(S(=O)(=O)C(C)C)cc4)cnc3N)on2)cc1
inhibition (enzyme activity; inhibitor; 0.4 µM): 0%

COc1cc(Cl)c(C(=O)N[C@@H](CN[C@H]2CC[C@@H](N)CC2)Cc2ccc(C#N)cc2)cc1-c1ccc(CN[C@H](C)c2ccc(C)cc2)o1
remaining activity (enzyme activity; inhibitor; 1 µM): 93%

O=C(Nc1ccc(Oc2ccc(F)cc2)cc1)N1CCc2ncccc2[C@H]1c1ccc(F)cc1
remaining binding (cell-free assay; competition with immobilised ligand; 1 µM): 91%

COc1ccc(COc2ccc(Cc3cnc(N)nc3N)cc2OC)cc1
remaining signal (cell-free assay; 0.5 µM): 94.3%

CCN(CC)CCNC(=O)c1c(C)[nH]c(/C=C2\C(=O)Nc3ccc(F)cc32)c1C
inhibition (enzyme activity; inhibitor; 0.3 µM): 2%

Cc1[nH]c(/C=C2\C(=O)Nc3ccc(F)cc32)c(C)c1C(=O)N[C@H]1CCN(C(=O)N(C)C)C1
remaining activity (enzyme activity; inhibitor; 1 µM): 116%

CCCOc1ccc(OC)c(F)c1C(=O)c1ccc(C(=O)N[C@@H]2CNC[C@H]2NC(=O)c2ccc3[nH]ncc3c2)cc1
remaining activity (enzyme activity; inhibitor; 10 µM): 90%

Nc1ncnc2occ(-c3ccc(NC(=O)Nc4cc(C(F)(F)F)ccc4F)cc3)c12
remaining signal (cell-free assay; inhibitor; 20 µM): 2.4%

COc1cc(Nc2cnc(C#N)c(O[C@H](C)CN(C)C)n2)ncc1-c1cnn(C)c1
remaining activity (enzyme activity; inhibitor; radiometric; 1 µM): 104%

CCCOc1ccc([C@H]2[C@H](C(=O)O)[C@@H](c3ccc4c(c3)OCO4)CN2CC(=O)Nc2c(CC)cccc2CC)cc1
remaining binding (cell-free assay; competition with immobilised ligand; 1 µM): 50%

CNC(=O)c1cc(Oc2ccc(NC(=O)Nc3ccc(Cl)c(C(F)(F)F)c3)cc2)ccn1
inhibition (enzyme activity; inhibitor; 10 µM): -42%

O=C(N[C@H]1CCCCC/C=C\C2C[C@@]2(C(=O)O)NC(=O)[C@@H]2C[C@@H](Oc3ccncc3)CN2C1=O)OC1CCCC1 (stereo partly drawn)
remaining binding (binding; competition with immobilised ligand; 1 µM): 96%

O=C(Nc1cnn(-c2csc(C(=O)NC3COC3)c2)c1)Nc1ccccc1Cl
remaining activity (enzyme activity; inhibitor; 5 µM): 102%

COc1cc(-c2cn(C3CCc4ccccc4N(CC(F)(F)F)C3=O)nn2)ccc1-n1ccc(C)n1 (stereo not drawn)
remaining binding (cell-free assay; competition with immobilised ligand; 1 µM): 82%

CC(C)(C)c1nc(-c2cccc(NS(=O)(=O)c3c(F)cccc3F)c2F)c(-c2ccnc(N)n2)s1
remaining activity (enzyme activity; inhibitor; radiometric; 1 µM): 92%

COCCOc1nc(-c2ccc(Cl)nc2)nc2c1CN(C(=O)c1ncn3ccccc13)CC2
remaining binding (cell-free assay; competition with immobilised ligand; 0.1 µM): 95%

CN1CC(Oc2cnc(C#N)cc2-c2ccn3nc(NC(=O)C4CC4)cc3c2)C1
inhibition (enzyme activity; inhibitor; 1 µM): 8%
